Assay results as given in ChEMBL document CHEMBL4138227, “Identification of an oxime-containing C-glucosylarene as a potential inhibitor of sodium-dependent glucose co-transporter 2” (Eur J Med Chem, 2018).

Experiments:
[1] = molecular target: T1, Sodium/glucose cotransporter 2 (Homo sapiens, UniProt P31639); assay: Inhibition of human SGLT2 expressed in CHO cells assessed as reduction in [14C]AMG uptake after 1 hr by microbeta counting method; format: cell-based
T1 sequence (P31639 whole entry): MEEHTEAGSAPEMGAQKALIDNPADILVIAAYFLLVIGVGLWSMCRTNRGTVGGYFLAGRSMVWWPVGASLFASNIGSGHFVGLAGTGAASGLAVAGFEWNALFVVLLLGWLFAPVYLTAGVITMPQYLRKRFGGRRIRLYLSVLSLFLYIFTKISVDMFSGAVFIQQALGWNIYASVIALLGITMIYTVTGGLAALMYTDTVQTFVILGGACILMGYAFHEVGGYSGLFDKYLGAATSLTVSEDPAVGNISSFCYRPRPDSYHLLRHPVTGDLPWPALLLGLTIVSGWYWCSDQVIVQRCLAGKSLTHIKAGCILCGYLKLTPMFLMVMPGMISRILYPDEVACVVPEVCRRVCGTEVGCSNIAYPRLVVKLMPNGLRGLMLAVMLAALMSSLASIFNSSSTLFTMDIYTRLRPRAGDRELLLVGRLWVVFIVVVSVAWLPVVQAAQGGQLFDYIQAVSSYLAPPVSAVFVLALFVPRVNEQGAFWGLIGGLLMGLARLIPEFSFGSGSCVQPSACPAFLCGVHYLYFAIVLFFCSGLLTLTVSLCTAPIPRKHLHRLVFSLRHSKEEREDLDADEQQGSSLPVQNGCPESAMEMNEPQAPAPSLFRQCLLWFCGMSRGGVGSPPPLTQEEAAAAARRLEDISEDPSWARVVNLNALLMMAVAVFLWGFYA
Procedure, shortened: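 CHO cells stably expressing human SGLT2 (or SGLT1); inhibition of sodium-dependent uptake of [14C]α-methyl-D-glucopyranoside measured; EC50 from at least two independent experiments, each in triplicate.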

[2] = Elimination half life in Sprague-Dawley rat at 0.9 mg/kg, iv; format: ADME, organism-based; conditions: in vivo, read-out: beta t1/2 (converted)
[3] = Clearance in Sprague-Dawley rat at 0.9 mg/kg, iv; format: ADME, organism-based; conditions: in vivo
[4] = Volume of distribution at steady state in Sprague-Dawley rat at 0.9 mg/kg, iv; format: ADME, organism-based; conditions: in vivo, read-out: Vdss
[5] = AUC (0 to infinity) in Sprague-Dawley rat at 0.9 mg/kg, iv; format: ADME, organism-based; design: dose 0.9 mg/kg, route intravenous, time infinity; conditions: in vivo
Procedure, shortened: (§1)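 Rats got a single intravenous or oral dose, with 3 animals per route. Pharmacokinetic parameters were derived, including T1/2, clearance, Vss, Cmax, Tmax, AUC(0-inf) and oral bioavailability (F).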

[6] = Elimination half life in Sprague-Dawley rat at 1 mg/kg, iv; format: ADME, organism-based; conditions: in vivo, read-out: beta t1/2 (converted)
[7] = Clearance in Sprague-Dawley rat at 1 mg/kg, iv; format: ADME, organism-based; conditions: in vivo
[8] = Volume of distribution at steady state in Sprague-Dawley rat at 1 mg/kg, iv; format: ADME, organism-based; conditions: in vivo, read-out: Vdss
[9] = AUC (0 to infinity) in Sprague-Dawley rat at 1 mg/kg, iv; format: ADME, organism-based; design: dose 1 mg/kg, time infinity, route intravenous; conditions: in vivo; procedure, shortened: as §1
[10] = Elimination half life in Sprague-Dawley rat at 1 mg/kg, po; format: ADME, organism-based; conditions: in vivo, read-out: beta t1/2 (converted)
[11] = Cmax in Sprague-Dawley rat at 1 mg/kg, po; format: ADME, organism-based; design: dose 1 mg/kg, route oral; conditions: in vivo
[12] = Tmax in Sprague-Dawley rat at 1 mg/kg, po; format: ADME, organism-based; conditions: in vivo
[13] = AUC (0 to infinity) in Sprague-Dawley rat at 1 mg/kg, po; format: ADME, organism-based; design: dose 1 mg/kg, time infinity, route oral; conditions: in vivo; procedure, shortened: as §1
[14] = Oral bioavailability in Sprague-Dawley rat at 1 mg/kg; format: ADME, organism-based; conditions: in vivo

In the case of `CCOc1ccc(Cc2cc([C@@H]3O[C@H](/C=N/Nc4ccccc4[N+](=O)[O-])[C@@H](O)[C@H](O)[C@H]3O)ccc2Cl)cc1`, the EC50 [1] is reported as 457 nM.
Work on `CCOc1ccc(Cc2cc([C@@H]3O[C@H](/C=N/OCCO)[C@@H](O)[C@H](O)[C@H]3O)ccc2Cl)cc1` yielded an EC50 [1] of 194 nM.
In the case of `C#CCO/N=C/[C@H]1O[C@@H](c2ccc(Cl)c(Cc3ccc(OCC)cc3)c2)[C@H](O)[C@@H](O)[C@@H]1O`, the EC50 [1] is reported as 431 nM.
`CCOc1ccc(Cc2cc([C@@H]3O[C@H](/C=N/NC(=O)c4ccccc4)[C@@H](O)[C@H](O)[C@H]3O)ccc2Cl)cc1` gave an EC50 [1] of 130 nM, a half-life [2] of 0.36 h and a clearance [3] of 75.7 mL/min/kg. For the same compound, the Vd [4] was 1.4 L/kg and the AUC(0-inf) [5] was 206 ng·h/mL.
Compound `CCOc1ccc(Cc2cc([C@@H]3O[C@H](/C=N/NC(=O)c4ccco4)[C@@H](O)[C@H](O)[C@H]3O)ccc2Cl)cc1` has an EC50 [1] of 301 nM.
With `CCOc1ccc(Cc2cc([C@@H]3O[C@H](/C=N/OCCOC)[C@@H](O)[C@H](O)[C@H]3O)ccc2Cl)cc1` the EC50 [1] was 678 nM.
With `CCOc1ccc(Cc2cc([C@@H]3O[C@H](/C=N/NCc4ccccc4)[C@@H](O)[C@H](O)[C@H]3O)ccc2Cl)cc1` the EC50 [1] was 38 nM.
Compound `CCOc1ccc(Cc2cc([C@@H]3O[C@H](/C=N/Nc4nc5ccccc5s4)[C@@H](O)[C@H](O)[C@H]3O)ccc2Cl)cc1` has an EC50 [1] of 204 nM.
Work on `CCOc1ccc(Cc2cc([C@@H]3O[C@H](/C=N/NC(=O)c4cccs4)[C@@H](O)[C@H](O)[C@H]3O)ccc2Cl)cc1` yielded an EC50 [1] of 175 nM.
For `CCOc1ccc(Cc2cc([C@@H]3O[C@H](CNNc4ccc([N+](=O)[O-])cc4)[C@@H](O)[C@H](O)[C@H]3O)ccc2Cl)cc1`, the EC50 [1] was 211 nM.
Work on `CCOc1ccc(Cc2cc([C@@H]3O[C@H](/C=N/OC)[C@@H](O)[C@H](O)[C@H]3O)ccc2Cl)cc1` yielded an EC50 [1] of 92 nM, a half-life [6] of 3 h and a clearance [7] of 12.6 mL/min/kg. It also gave a Vd [8] of 2.9 L/kg, an AUC(0-inf) [9] of 1320 ng·h/mL and a half-life [10] of 2.5 h. The Cmax [11] was 116 ng/mL, the Tmax [12] was 1 h and the AUC(0-inf) [13] was 540 ng·h/mL. It also gave a bioavailability [14] of 40.5%.
Work on `CCOc1ccc(Cc2cc([C@@H]3O[C@H](/C=N/OCc4ccccc4)[C@@H](O)[C@H](O)[C@H]3O)ccc2Cl)cc1` yielded an EC50 [1] of 2250 nM.
In the case of `CCOc1ccc(Cc2cc([C@@H]3O[C@H](/C=N/NC(=O)c4ccc(Cl)cc4)[C@@H](O)[C@H](O)[C@H]3O)ccc2Cl)cc1`, the EC50 [1] is reported as 65 nM.
